Consider 20 compounds from ChEMBL document CHEMBL1152533, “Synthesis and biological evaluation of 3,4-diaryl-5-aminoisoxazole derivatives” (Bioorg Med Chem, 2009).

Each structure is given as a SMILES string.

The nature of experiment [1]: Cytotoxicity against human ECA109 cells after 48 hrs by MTT assay. It is filed as functional, cell-based. The following applies: ECa-109, 48 h. An outline of the steps:
(§1)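 MTT viability assay: cells exposed to compound for 48 h, MTT in RPMI-1640 added for a further 4 h at 37 °C, formazan dissolved in DMSO, absorbance at 570 nm. Triplicate wells, three independent experiments; IC50 (50% viability inhibition) computed by dose-effect analysis and reported as mean of three experiments. CA-4 as positive control.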
On the technique in general: Tetrazolium assays rely on reduction of a dye to a coloured formazan, in cell work by metabolically active cells.

Experiment [2] has as its system A549. Kind of experiment: Cytotoxicity against human A549 cells after 48 hrs by MTT assay. It is filed as functional, cell-based. The note with it: A549, 48 h. An outline of the steps: as §1
Experiment [3] concerns PC-3. Kind of experiment: Cytotoxicity against human PC3 cells after 48 hrs by MTT assay. The note with it: PC-3, 48 h. In kind it is functional, cell-based. An outline of the steps: as §1
Experiment [4] deals with K562. The experiment can be described thus: Cytotoxicity against human K562 cells after 48 hrs by MTT assay. In kind it is functional, cell-based. The following applies: K562, 48 h. The method in brief:
as §1

The test system of experiment [5] is SMMC-7721. The experiment can be described thus: Cytotoxicity against human SMMC7721 cells after 48 hrs by MTT assay. In kind it is functional, cell-based. The note with it: SMMC-7721, 48 h. An outline of the steps: as §1
Experiment [6] in a line: Inhibition of bovine tubulin polymerization by fluorescent plate reader analysis. Further details: species or system Bos taurus.
Experiment [7] concerns SMMC-7721. Kind of experiment: Cell cycle arrest in human SMMC7721 cells assessed as accumulation at G2/M phase at 0.1 uM after 24 hrs by propidium iodide staining-based FACS analysis. In kind it is functional. The method in brief:
(§2)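 SMMC-7721 cells (5 × 10⁴/mL) exposed 24 h to graded concentrations (0.01–1.0 µM) alongside DMSO and CA-4 controls; washed twice in PBS, fixed in 75% ethanol at −20 °C, RNase-treated at 37 °C for 0.5 h, stained with propidium iodide at 4 °C for 15 min, then analysed by flow cytometry for G2/M and S fractions.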
(In general: A flow cytometer gives signals particle by particle.)

For experiment [8], the system named is SMMC-7721. Kind of experiment: Cell cycle arrest in human SMMC7721 cells assessed as accumulation at S phase at 0.1 uM after 24 hrs by propidium iodide staining-based FACS analysis. It is filed as functional. An outline of the steps: as §2
The test system of experiment [9] is SMMC-7721. The experiment can be described thus: Cell cycle arrest in human SMMC7721 cells assessed as accumulation at G2/M phase at 1 uM after 24 hrs by propidium iodide staining-based FACS analysis. It is filed as functional. An outline of the steps:
as §2

For experiment [10], the system named is SMMC-7721. The experiment can be described thus: Cell cycle arrest in human SMMC7721 cells assessed as accumulation at S phase at 1 uM after 24 hrs by propidium iodide staining-based FACS analysis. It is filed as functional. An outline of the steps:
as §2

Experiment [11] concerns SMMC-7721. Kind of experiment: Induction of apoptosis in human SMMC7721 cells at 0.1 uM after 48 hrs. In kind it is functional.
Experiment [12] deals with SMMC-7721. The experiment can be described thus: Induction of apoptosis in human SMMC7721 cells at 0.5 uM after 48 hrs. In kind it is functional.
Experiment [13] relates to SMMC-7721. The experiment can be described thus: Induction of apoptosis in human SMMC7721 cells at 1 uM after 48 hrs. In kind it is functional.

Turning to `COc1ccc(-c2noc(N)c2-c2cc(OC)c(OC)c(OC)c2)cc1O`, the half-maximal inhibitory concentration (IC50) in experiment [1], in experiment [2] and in experiment [3] was greater than 50 µM in each case.
As to `COc1ccc(-c2c(-c3cc(OC)c(OC)c(OC)c3)noc2N)cc1OC`, the 50% inhibitory concentration (IC50) was 1.27 µM in experiment [4]; 20.6 µM in [1]; greater than 50 µM in experiment [2]; greater than 50 µM in experiment [5]; 21.1 µM in [3].
As for `COc1ccc(-c2c(-c3cc(OC)c(OC)c(OC)c3)noc2NC(C)=O)cc1OC`, the half-inhibitory concentration (IC50) was 3.71 µM in experiment [4]; 17.7 µM in experiment [1]; 19.8 µM in [2]; 46.3 µM in experiment [5]; greater than 50 µM in [3].
For `COc1cc(-c2noc(N)c2-c2cc(OC)c(OC)c(OC)c2)cc(OC)c1OC` the same measures were 3.65 µM, greater than 50 µM, greater than 50 µM, greater than 50 µM and greater than 50 µM.
For the compound `COc1ccc(-c2noc(N)c2-c2cc(OC)c(OC)c(OC)c2)cc1OCc1ccccc1`, the IC50 in experiment [1] was greater than 50 µM; in [2], 38.2 µM; in [3], greater than 50 µM.
Take `COc1cc(-c2noc(NC(C)=O)c2-c2cc(OC)c(OC)c(OC)c2)cc(OC)c1OC`: the IC50 turned out to be 3.97 µM in experiment [4]; 13.9 µM in [1]; 21.1 µM in experiment [2]; 24.6 µM in experiment [5]; 14.9 µM in experiment [3].
As to `COc1ccc(-c2noc(NC(C)=O)c2-c2cc(OC)c(OC)c(OC)c2)cc1OCc1ccccc1`, the IC50 in [1], in experiment [2] and in experiment [3] was greater than 50 µM throughout.
For the compound `COc1ccc(-c2c(-c3cc(OC)c(OC)c(OC)c3)noc2NC(C)=O)cc1`, the half-inhibitory concentration (IC50) was 0.38 µM in [4]; 10.8 µM in [1]; 10.7 µM in experiment [2]; greater than 50 µM in experiment [5]; greater than 50 µM in experiment [3].
For the compound `COc1cc(-c2noc(NC(C)=O)c2-c2ccc(Cl)cc2)cc(OC)c1OC`, the IC50 in [4] is 3.62 µM; in experiment [1], 9.53 µM; in experiment [2], 24.9 µM; in experiment [5] it was greater than 50 µM; in experiment [3] it was 1.91 µM.
As to `COc1ccc(-c2noc(NC(C)=O)c2-c2cc(OC)c(OC)c(OC)c2)cc1OC`, the IC50 in experiment [4] is 8.75 µM; in experiment [1] it was greater than 50 µM; in experiment [2] it was greater than 50 µM; in experiment [5] it was greater than 50 µM; in [3] it was greater than 50 µM.
For the compound `COc1ccc(-c2c(-c3cc(OC)c(OC)c(OC)c3)noc2N(C(C)=O)C(C)=O)cc1`, the concentration for half-maximal inhibition (IC50) came out at 0.068 µM in experiment [4]; 0.39 µM in experiment [1]; 0.43 µM in [2]; 1.36 µM in experiment [5]; 0.36 µM in experiment [3]; 2.1 µM in [6]. The Activity in experiment [7] came to 41.5%; in [8] it was 50.4%; in experiment [9], 70%; in experiment [10] it was 24.3%; in experiment [11], 37%; in experiment [12], 70%. Also, the Activity in [13] is on record as 72%.
With `COc1ccc(-c2noc(N)c2-c2cc(OC)c(OC)c(OC)c2)cc1OC`, the IC50 in [4] is 1.4 µM; in experiment [1], 1.66 µM; in experiment [2], greater than 50 µM; in [5] it was greater than 50 µM; in experiment [3], greater than 50 µM.
As for `COc1ccc(-c2c(-c3cc(OC)c(OC)c(OC)c3)noc2N(C(C)=O)C(C)=O)cc1OC`, the IC50 in experiment [4] was 4.29 µM; in [1], greater than 50 µM; in [2] it was greater than 50 µM; in experiment [5] it was greater than 50 µM; in experiment [3], greater than 50 µM.
Take `COc1ccc(-c2noc(NC(C)=O)c2-c2cc(OC)c(OC)c(OC)c2)cc1`: the IC50 is 1 µM in [4]; greater than 50 µM in experiment [1]; greater than 50 µM in experiment [2]; greater than 50 µM in experiment [5]; greater than 50 µM in [3].
As to `COc1ccc(-c2c(-c3cc(OC)c(OC)c(OC)c3)noc2N)cc1`, the half-maximal inhibitory concentration (IC50) in [4] came out at 0.04 µM; in experiment [1], 5.84 µM; in experiment [2], 4.49 µM; in experiment [5], 12 µM; in experiment [3], 3.03 µM; in experiment [6] it was 1.8 µM.
For `COc1cc(-c2noc(N(C(C)=O)C(C)=O)c2-c2ccc(Cl)cc2)cc(OC)c1OC`, the half-inhibitory concentration (IC50) in experiment [4] is 3.96 µM; in experiment [1] it was 39.8 µM; in experiment [2], greater than 50 µM; in experiment [5] it was greater than 50 µM; in experiment [3], 2.63 µM.
Turning to `COc1ccc(-c2noc(N)c2-c2cc(OC)c(OC)c(OC)c2)cc1`, the IC50 in experiment [4] was 0.022 µM; in [1] it was 9.82 µM; in experiment [2], 21.8 µM; in experiment [5], 39.8 µM; in [3], 15 µM.
Regarding `COc1ccc(-c2noc(NC(C)=O)c2-c2cc(OC)c(OC)c(OC)c2)cc1O`, the IC50 in [1], in experiment [2] and in experiment [3] was greater than 50 µM in each case.
In the case of `COc1cc(-c2noc(N)c2-c2ccc(Cl)cc2)cc(OC)c1OC`, the concentration for half-maximal inhibition (IC50) is 0.64 µM in experiment [4]; greater than 50 µM in experiment [1]; greater than 50 µM in experiment [2]; greater than 50 µM in [5]; greater than 50 µM in experiment [3].
In the case of `COc1ccc(/C=C\c2cc(OC)c(OC)c(OC)c2)cc1O` [COMBRETASTATIN A4], the half-inhibitory concentration (IC50) came out at 0.046 µM in experiment [4]; 4.5 µM in experiment [1]; 0.42 µM in experiment [2]; 3.22 µM in [5]; 5.4 µM in experiment [3].

The term IC50 denotes the concentration that gives 50% inhibition. A high value points to weaker potency in that assay.
